Measured values from ChEMBL document CHEMBL1132277, “Probing the binding of indolactam-V to protein kinase C through site-directed mutagenesis and computational docking simulations” (J Med Chem, 1999).

Columns and labels:
[1] = target: T1, Protein kinase C delta type (Mus musculus, UniProt P28867); assay: Binding of Indolactam-V(ILV) to mutant Protein kinase C delta C1b domain (Gln27 to Val)
In short: (§1)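 GST fusions of PKCδ C1b domains (wild type or point mutants) expressed in E. coli, used purified or as total lysates. Incubated 5 min at 18 °C with [3H]PDBu, phosphatidylserine, 1 mM EGTA and varying unlabelled (–)-ILV. Bound ligand separated by 35% poly(ethylene glycol) precipitation and centrifugation, then supernatant and pellet counted. Final ligand concentrations used in calculations. Where [3H]PDBu binding was insufficient, ILV affinity was left undetermined.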

[2] = target: T1, Protein kinase C delta type; assay: Binding of Indolactam-V(ILV) to mutant Protein kinase C delta C1b domain (Phe13 to Gly); in short: as §1
[3] = target: T1, Protein kinase C delta type; assay: Binding of Indolactam-V(ILV) to mutant Protein kinase C delta C1b domain (Leu20 to Gly); in short: as §1
[4] = target: T1, Protein kinase C delta type; assay: Binding of Indolactam-V(ILV) to mutant Protein kinase C delta C1b domain (Pro11 to Gly); in short: as §1
[5] = target: T1, Protein kinase C delta type; assay: Binding of Indolactam-V(ILV) to wild-type Protein kinase C delta C1b domain; in short: as §1
[6] = target: T1, Protein kinase C delta type; assay: Binding of Indolactam-V(ILV) to mutant Protein kinase C delta C1b domain (Tyr8 to Gly); in short: as §1
[7] = target: T1, Protein kinase C delta type; assay: Binding of Indolactam-V(ILV) to mutant Protein kinase C delta C1b domain (Thr12 to Gly); in short: as §1

T1 sequence (P28867 whole entry, the tested form may be a part): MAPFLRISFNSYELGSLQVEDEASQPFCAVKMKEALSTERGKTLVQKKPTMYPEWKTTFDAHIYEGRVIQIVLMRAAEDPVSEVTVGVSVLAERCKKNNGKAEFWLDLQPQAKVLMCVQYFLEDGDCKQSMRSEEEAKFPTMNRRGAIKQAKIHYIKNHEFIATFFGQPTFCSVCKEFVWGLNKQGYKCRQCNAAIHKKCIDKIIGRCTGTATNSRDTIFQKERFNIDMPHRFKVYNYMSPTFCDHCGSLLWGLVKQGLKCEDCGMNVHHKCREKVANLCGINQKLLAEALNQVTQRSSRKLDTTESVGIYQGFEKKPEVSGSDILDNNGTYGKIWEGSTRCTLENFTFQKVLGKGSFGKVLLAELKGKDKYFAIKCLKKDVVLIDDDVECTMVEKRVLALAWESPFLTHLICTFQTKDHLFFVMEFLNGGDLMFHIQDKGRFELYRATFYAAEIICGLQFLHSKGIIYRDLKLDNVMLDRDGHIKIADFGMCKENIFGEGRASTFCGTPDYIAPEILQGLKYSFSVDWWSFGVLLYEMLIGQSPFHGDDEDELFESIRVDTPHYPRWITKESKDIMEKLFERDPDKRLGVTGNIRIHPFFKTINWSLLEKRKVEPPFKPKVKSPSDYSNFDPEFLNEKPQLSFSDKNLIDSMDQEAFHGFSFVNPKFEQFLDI

Structure (SMILES): CC(C)[C@H]1C(=O)N[C@H](CO)Cc2c[nH]c3cccc(c23)N1C [INDOLACTUM]
- Ki [1]: 1100 nM
- Ki [2]: 10.9 nM
- Ki [3]: 66.2 nM
- Ki [4]: 7080 nM
- Ki [5]: 2.01 nM
- Ki [6]: 658 nM
- Ki [7]: 25.3 nM
